# Assay outcomes deposited in PubChem BioAssay by The Scripps Research Institute Molecular Screening Center.
# PLC-gamma1 inh: PLC-gamma1 enzyme inhibitors, primary screen, biochemical, fluorescence, purified enzyme; 1-phosphatidylinositol 4,5-bisphosphate phosphodiesterase gamma-1 (Homo sapiens), P19174; fluorogenic substrate; inhibition, % at 12.2 µM; 370,000 tested, 0.84% active; AID 720700, 2013; in the data active means inhibition above about 9.5%
# DDE Tn7 FP inh: inhibitors of Tn7 peptide binding to fibrin DD(E), primary screen, biochemical, fluorescence polarization, human fibrin, Tn7 probe. Fibrinogen beta chain (Homo sapiens), P02675. FP displacement of FITC-Tn7 peptide from fibrin DD(E); 0% = median of compound wells per plate. inhibition, % at 8.3 µM. 370,000 tested, 0.13% active;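 active means inhibition above the mean of compounds falling within the control limits plus 3 SD of them, cut at about 14% in these data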;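 further: 0% = plate median of compound wells and 100% = 10 µM Aha-Tn7 peptide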
#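 assay system = human clot-derived fibrin DD(E) complex | quantity = Fibrin-DD(E) at 2 µM final | timing = 10 min preincubation, 3 h with tracer, room temperature | signal = fluorescence polarization | measure = percent inhibition | benchmarks = high control wells with 10 µM unlabelled Aha-Tn7 peptide (full inhibition) | replicates = singlicate testing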
# DNA FID counter: compounds displacing fluorescent DNA intercalator, primary screen, artefact control for HCV NS3 helicase inhibitor project, biochemical, FID fluorescence | 290,000 tested, 0.17% active | inhibition, % at 7.9 µM | DNA fluorescent intercalator displacement | AID 1845, 2009; in the data active means inhibition above about 37%;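 further: 0% = vehicle and 100% = reference compound; higher means more ethidium bromide displaced from hairpin DNA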
# Tn6 DDE FP: inhibitors of Tn6 peptide binding to fibrin DD(E), primary screen, biochemical, fluorescence polarization, human fibrin, Tn6 probe; AID 720509, 2013; inhibition, % at 8.3 µM; Fibrin DD(E) TRITC-Tn6 fluorescence polarization displacement; Fibrinogen beta chain (Homo sapiens), P02675; 370,000 tested, 0.21% active;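 active means inhibition above a per-campaign cutoff: mean of compounds within control limits plus 3 SD, cut at about 15% in these data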;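 further: 0% = median of all compound wells on the plate and 100% = blocking peptide control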
# PLC-beta3 inh: human PLC-beta3 inhibitors, primary screen, biochemical, fluorescence. Purified PLC-beta3, fluorogenic substrate. inhibition, % at 12.2 µM. 370,000 tested, 0.18% active; in the data active means inhibition above about 11%;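 further: 0% = median of compound wells on plate and 100% = full blocker control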
# Tn6 DDE ctr: counter-screen for inhibitors of Tn6 peptide binding to fibrin DD(E); shares compounds with Tn6 DDE FP; TRITC-Tn6 fluorescence polarization displacement; 0% = median of compound wells, not DMSO; inhibition, % at 8.3 µM; 680 tested, 2% active;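 active means inhibition above the mean of test compounds lying between the control limits plus 3 SD of those, cut at about 14% in these data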;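 further: 0% = median of compound wells and 100% = wells with Aha-Tn7 blocking peptide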
# Tn6 DDE conf: inhibitors of Tn6 peptide binding to fibrin DD(E), confirmation, biochemical, fluorescence polarization, human fibrin, Tn6 probe. FP displacement of TRITC-Tn6 peptide from DD(E); 0% = per-plate median of test wells. 680 tested, 10% active. inhibition, % at 8.3 µM. shares compounds with Tn6 DDE FP;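 active means inhibition above the mean of compounds lying within the control limits plus 3 SD, cut at about 16% in these data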;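 further: 100% = high control wells holding a competing inhibitor peptide at 10 µM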
# An asterisk follows results filed as active; i = inactive; . = no result shown. Hits are enriched below; roughly 1.4% of the tested compounds scored in any of these assays.
SMILES,PLC-gamma1 inh,DDE Tn7 FP inh,DNA FID counter,Tn6 DDE FP,PLC-beta3 inh,Tn6 DDE ctr,Tn6 DDE conf
O=C(Nc1cccnc1)c1noc2c1CCCC2,3,-1,-1,0,2,.,.
COc1ccccc1OCc1nnc(SCC(=O)N2CCCCC2)n1-c1ccccc1,0,0,-35,-7,0,.,.
O=C(Cc1cccc2ccccc12)NC(NC(=S)Nc1ccccc1Cl)C(Cl)(Cl)Cl (configuration not stated),0,2,-4,25*,3,0,-2
COc1cccc(CNC(=O)C2=C(C)C(=O)OC23CCC(C)CC3)c1 (configuration not stated),4,6,-13,19*,2,-3,-4
C=CCN(c1ccccc1)S(=O)(=O)c1ccc2c(c1)NC(=O)C(C)S2 (configuration not stated),0,5,-25,-8,-6,.,.
Cn1c(SCC2CCCCC2)nnc1-c1ccco1,1,-2,.,5,0,.,.
CNc1nc(Cl)c(SC)c(NCc2cccc(OC)c2)n1,0,-4,-21,17*,-3,4,4
O=C(CN1CCN(c2ccccn2)CC1)Nc1cccc(Cl)c1Cl,1,7,-32,8,-11,.,.
COc1ccc(-c2nnc3sc(-c4ccco4)nn23)cc1OC,-3,4,-11,15*,-9,8,-6
CC(=O)c1ccc(OC2(C)CCN(Cc3cccn3-c3nccs3)C2)cc1 (configuration not stated),0,-5,.,-2,5,.,.
O=C(Nc1nccs1)c1ccc(-c2ccc(F)c(Cl)c2)o1,-47,4,-3,27*,-75,2,16*
Nc1ncnc2c1CN(Cc1ccccc1)CC2,-2,5,.,65*,-1,-7,-7
O=C(CNC(=O)C1CCCCC1)Nc1ccc(Cl)cc1,0,5,-1,10,4,.,.
COc1cc([N+](=O)[O-])cc(/C=C2/SC(=S)N(Cc3ccccc3)C2=O)c1O,-48,1,41*,56*,-66,0,34*
COc1ccccc1-n1c(SCC(=O)O)nnc1-c1ccc(S(=O)(=O)N2CCCCC2)cc1,-1,1,-39,1,-1,.,.
O=C(CCc1nc(-c2ccccc2F)no1)Nc1cccnc1,-2,-2,-6,-8,-5,.,.
COc1cccc(C(=O)NCc2ccc3c(c2)cc(C)n3C)c1,-9,1,-23,22*,-9,-3,-6
Cn1c(=O)cc2c3c(c(N4CCCCC4)ccc31)C(=O)c1ccccc1-2,-53,5,8,59*,-65,2,23*
CCOc1cc(CNCCCN2CCOCC2)ccc1OCC(=O)Nc1cccc2ccccc12,-3,10,33,18*,-1,-4,-5
CN1CCS/C1=C/C=C1/SC(=S)N(Cc2ccccc2)C1=O,-18,-24,-12,38*,-17,-15,16*
O=C(C[C@H]1C[C@H](C(=O)N2CCOCC2)[C@@]2(CCC3CCCC3)c3[nH]c4cc(-c5ccco5)ccc4c3CCN2C1=O)NCc1cccc(C(F)(F)F)c1,-204,4,.,3,-378,.,.
CC(C)C(=O)Nc1c2c(nn1-c1ccc(F)cc1)CSC2,4,0,-5,-1,-3,.,.
C/C=C/C(=O)N1CC2(CC(c3cccc(NC(=O)/C(C)=C/C)c3)=NO2)C[C@H]1C(N)=O (some centres not stated),-1,10,.,17*,-1,-1,3
O=C(CN(C(=O)c1csnn1)c1ccc(F)cc1)NCCc1ccccc1,3,-3,-17,-8,-5,.,.
Cc1ccc2nc(NC(=O)C3CCCN(S(=O)(=O)c4cnc[nH]4)C3)sc2c1 (configuration not stated),3,5,-11,3,3,.,.
SMILES,PLC-gamma1 inh,DDE Tn7 FP inh,DNA FID counter,Tn6 DDE FP,PLC-beta3 inh,Tn6 DDE ctr,Tn6 DDE conf
CC1Cc2ccccc2N1C(=O)c1ccc(N2CCCC2)c([N+](=O)[O-])c1 (configuration not stated),5,5,-17,-4,4,.,.
Cc1ccc(CSc2ncn(-c3ccccc3)n2)cc1,4,1,-8,16*,-3,4,-2
COc1ccc(NCc2nnc(SCC(=O)NCc3ccco3)n2-c2ccccc2OC)cc1,0,-7,-21,17*,-1,-3,-4
COC(=O)COc1ccc(/C=C2\SC(=O)N(CC(=O)Nc3ccccc3F)C2=O)cc1,1,2,-6,1,-8,.,.
Cn1cccc1C(=O)NC(=O)COC(=O)CCNS(=O)(=O)c1ccc(Cl)cc1,-8,3,.,16*,-9,4,-5
Cc1ccc(C(=O)NNC(=O)C2CCN(S(=O)(=O)c3ccc(C)cc3)CC2)cc1,3,-6,-20,0,-3,.,.
NS(=O)(=O)c1ccc(NC(=O)COC(=O)/C(=C/c2cccs2)c2cccs2)cc1,3,-3,-10,19*,-10,0,1
CC(Oc1ccc(F)cc1)C(O)CCN(C)C (configuration not stated),1,0,0,24*,-2,-7,-8
Cc1nnc2sc(-c3cccc4ccccc34)nn12,-15,-1,-14,17*,-18,-7,-10
Cc1cccc([C@H](NC(=O)OC(C)(C)C)C(=O)OC(C)(C)C)c1,-2,5,.,1,-3,.,.
O=C(Cc1sc(Nc2ccccc2)nc1-c1ccccc1)NCc1ccccn1,-10,-8,-13,0,-12,.,.
COc1ccc(-c2cnnc(N/N=C/c3ccc(-c4ccc([N+](=O)[O-])cc4)o3)n2)cc1,-2,-1,0,-5,-2,.,.
O=C(CNC(=O)OCc1ccccc1)NC1(C(=O)O)CCCC1,1,-1,.,-1,4,.,.
CCC(Sc1nc(C)cc(C)n1)C(=O)O (configuration not stated),-6,6,7,6,0,.,.
COc1cc(OC)c(C2C(C(=O)N3CCOCC3)=C(C)NC3=C2C(=O)CC(C)(C)C3)cc1OC (configuration not stated),0,-2,-4,17*,-3,0,-6
COc1ccc(CNC(=O)COC(=O)c2ccccc2OCC(=O)Nc2ccc(SC(F)F)cc2)cc1,-1,7,-2,5,-7,.,.
